In paper PMC8721161 (International Journal of Nanomedicine, 2021):

Legend:
[1] = In vitro dissolution / drug release study; assay type: physicochemical; conditions: 0.1 M phosphate buffer pH 6.8, 37±0.5 °C, dialysis bag, up to 12 h
Procedure, shortened: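 Free test compound, its cyclodextrin complex and the complex-loaded chitosan nanoparticles were placed in dialysis bags presoaked overnight. Medium was 100 mL of 0.1 M phosphate buffer, pH 6.8, at 37±0.5 °C. Samples were 0.45 µm filtered and assayed by UV at 388 nm.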

α-glucosidase enzyme = test: Alpha-glucosidase enzyme inhibition activity; assay type: biochemical; conditions: concentration not given
Procedure, shortened: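 Enzyme was 0.02 U/μL α-glucosidase in 0.2 M sodium phosphate buffer, pH 6.8. Enzyme and buffer were preincubated 20 min with test compound in DMSO at 1000, 500, 250, 125 or 62.5 μg/mL. 0.02 M PNPG substrate was added for a further 30 min. The reaction was stopped with 0.2 M Na2CO3. Released p-nitrophenol was read at 405 nm and % inhibition calculated by formula.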

[2] = In vivo pharmacokinetic study, single oral dose, EPL in rabbit plasma by HPLC; parameters: species or system rabbits (Oryctolagus cuniculus)
Procedure, shortened: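 Non-pregnant adult rabbits (2.5±0.1 kg) in three groups of six got a single oral dose of free compound, complex or nanoparticles. Jugular blood went into EDTA at set times, was spun 12,000 rpm 30 min, and plasma stored −70 °C. Perchloric acid precipitation preceded C18 HPLC (acetonitrile:KH2PO4 60:40, pH 4.0; 388 nm; plasma calibration 0.02–10 μg/mL). Non-compartmental log-linear trapezoidal analysis gave parameters; mean±SD.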

cumulative drug release (%) [1]: 20–25%
potency against α-glucosidase enzyme inhibition (α-glucosidase enzyme): greater than 70%
Cmax ([2]; plasma, po): 4750 ± 3640 ng/mL
AUC ([2]; plasma, po, AUC0-α, single oral dose, mean±SD): 192 ± 165 µg·h/mL
AUC0-α ([2]; single oral dose, mean±SD): 191.5 ± 164.63 µg·h/mL
MRT ([2]; single oral dose, mean±SD): 47.22±3.88 H
T1/2 (elimination half-life) ([2]; single oral dose, mean±SD): 4 H
SMILES: CC(/C=C1\SC(=S)N(CC(=O)O)C1=O)=C\c1ccccc1 [EPL, Epalrestat]
